In data set [1] the target is T1, Angiotensin-converting enzyme (Rattus norvegicus) (UniProt P47820).
T1 sequence (whole entry): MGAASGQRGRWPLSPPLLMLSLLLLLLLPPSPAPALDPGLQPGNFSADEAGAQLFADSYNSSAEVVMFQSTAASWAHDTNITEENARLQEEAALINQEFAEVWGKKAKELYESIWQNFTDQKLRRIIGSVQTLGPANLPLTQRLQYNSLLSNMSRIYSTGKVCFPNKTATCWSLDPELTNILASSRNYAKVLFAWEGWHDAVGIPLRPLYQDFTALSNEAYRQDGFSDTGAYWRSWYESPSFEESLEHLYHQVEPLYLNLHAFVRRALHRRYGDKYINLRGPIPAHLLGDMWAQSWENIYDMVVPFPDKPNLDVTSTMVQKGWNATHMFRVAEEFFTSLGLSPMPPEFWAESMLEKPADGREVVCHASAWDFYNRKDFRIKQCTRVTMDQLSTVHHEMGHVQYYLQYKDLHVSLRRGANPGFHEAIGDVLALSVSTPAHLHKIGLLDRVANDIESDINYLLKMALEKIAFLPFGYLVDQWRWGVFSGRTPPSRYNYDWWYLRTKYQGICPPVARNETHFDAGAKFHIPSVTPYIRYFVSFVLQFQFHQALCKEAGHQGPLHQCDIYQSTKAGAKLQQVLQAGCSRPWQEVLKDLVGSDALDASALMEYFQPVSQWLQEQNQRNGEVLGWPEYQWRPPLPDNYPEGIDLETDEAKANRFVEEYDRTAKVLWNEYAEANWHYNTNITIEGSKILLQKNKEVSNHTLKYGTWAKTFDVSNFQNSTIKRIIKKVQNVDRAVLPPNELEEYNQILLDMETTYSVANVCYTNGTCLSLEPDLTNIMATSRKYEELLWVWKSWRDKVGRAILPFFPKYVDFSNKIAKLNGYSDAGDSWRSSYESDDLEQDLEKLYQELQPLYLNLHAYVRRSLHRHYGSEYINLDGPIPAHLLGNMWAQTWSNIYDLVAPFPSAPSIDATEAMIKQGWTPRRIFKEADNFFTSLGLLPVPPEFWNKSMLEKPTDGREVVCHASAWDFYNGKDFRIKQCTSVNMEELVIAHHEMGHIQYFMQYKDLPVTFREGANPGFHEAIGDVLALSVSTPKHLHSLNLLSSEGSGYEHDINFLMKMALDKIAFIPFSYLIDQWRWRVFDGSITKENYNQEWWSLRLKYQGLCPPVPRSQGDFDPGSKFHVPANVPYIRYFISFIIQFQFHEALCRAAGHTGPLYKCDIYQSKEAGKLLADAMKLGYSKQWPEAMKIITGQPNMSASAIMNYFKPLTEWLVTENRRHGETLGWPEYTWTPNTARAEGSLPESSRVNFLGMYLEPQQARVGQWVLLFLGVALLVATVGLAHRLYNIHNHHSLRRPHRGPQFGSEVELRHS
As to the kind of experiment: Relative inhibitory activity against angiotensin I converting enzyme.

Data set [2] addresses T2, Angiotensin-converting enzyme (Rattus norvegicus, UniProt P47820).
T2 sequence (P47820 whole entry): T1 sequence (whole entry)
As to the kind of experiment: Compound was tested for inhibitory activity against angiotensin I converting enzyme.

Data set [3] can be described thus: Compound was tested for its maximum lipophilicity. The class given is physicochemical. Conditions: octanol/water. In short, it runs like this: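 Shake-flask distribution coefficients in octanol–aqueous buffer across pH, run in triplicate and reported as the mean. Aqueous phases were HCl below pH 2, McIlvaine citrate-phosphate at pH 2.2–4.8, and Sorensen phosphate above pH 5, all at ionic strength 0.02. Phases were assayed before and after partitioning by UV or reversed-phase HPLC. Maximum lipophilicity was taken from the distribution–pH profile.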

The nature of data set [4]: The acid dissociation constant, pKa was determined. 'a' represents value of C-terminus carboxylic acid. The class given is physicochemical. Put shortly: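 Potentiometric titration at 25 °C on a thermostated automatic titrator. pKa values were calculated from pH–volume data. For one ester compound, ionization constants were instead obtained by the partition method in Miglyol 812–aqueous buffer systems.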

Data set [5] is described as follows: The acid dissociation constant, pKa was determined.'a' represents value of C-terminus carboxylic acid. The class given is physicochemical. Put shortly:
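Ionization constants came from potentiometric titration at 25 °C on a thermostated automatic titrator, with pKa calculated from the pH–volume data. For one ester, constants were instead determined by the partition method in Miglyol 812–aqueous buffer systems.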

A short description of data set [6]: Ratio of biliary and urinary excretion of angiotensin converting enzyme inhibitors in male rat after intravenous dosing. The class given is functional, Urine.
Data set [7] can be described thus: The acid dissociation constant, pKa was determined. a'' represents value of C-terminus carboxylic acid. Format: physicochemical. In short, it runs like this:
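Ionization constants measured by potentiometric titration at 25 °C on a thermostated automatic titrator, with pKa calculated from pH-volume data. For one ester prodrug, constants were instead obtained by the partition method in Miglyol 812-aqueous buffer systems.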

These results are taken from ChEMBL document CHEMBL1125747, “Design, synthesis, and physicochemical properties of a novel, conformationally restricted 2,3-dihydro-1,3,4-thiadiazole-containing angiotensin converting enzyme inhibitor which is preferentially eliminated by the biliary route in rats” (J Med Chem, 1991).

A word on the IC50: it is the point on the concentration scale where inhibition reaches its midpoint. For orientation: pKa means the negative logarithm of the acid dissociation constant. Read a low pKa as a stronger acid or weaker base.

In data set [1], `O=C(O)C1SC(C2CCCCC2)=NN1C(=O)CCS` (stereo not given) had a Relative activity of 6.3.

As to `O=C(O)C1SC(c2ccc(C(F)(F)F)cc2)=NN1C(=O)CCS` (stereo not given), the Relative activity in data set [1] turned out to be 1.6.

The compound `CCC[C@H](N[C@@H](C)C(=O)N1N=C(C(C)(C)C)S[C@H]1C(=O)O)C(=O)O` registered an IC50 in data set [2] of 0.6 nM.

The compound `O=C(O)C1SC(c2ccco2)=NN1C(=O)CCS` (stereo not given) yielded a Relative activity in data set [1] of 1.

In the case of `O=C(O)C1SC(c2ccccc2)=NN1C(=O)CCS` (stereo not given), the Relative activity in data set [1] came to 1.3.

`CC(C)(C)C1=NN(C(=O)[C@H](CCCCN)N[C@@H](CCc2ccccc2)C(=O)O)[C@H](C(=O)O)S1` displayed an IC50 in data set [2] of 0.7 nM.

On to `CC(C)(C)C1=NN(C(=O)CCS)C(C(=O)O)S1` (stereo not given), for which the Relative activity in data set [1] amounted to 5.6.

Compound `C[C@H](N[C@@H](CCc1ccccc1)C(=O)O)C(=O)N1N=C(c2ccccc2)S[C@H]1C(=O)O` came in with an IC50 in data set [2] of 1.5 nM.

As for `CCOC(=O)[C@H](CCc1ccccc1)N[C@@H](C)C(=O)N1CCC[C@H]1C(=O)O`, in data set [3], the “Log Dmax” value was -0.06. Moreover, in data set [4], the pKa turned out to be 5.49.

`CC1=NN(C(=O)CCS)C(C(=O)O)S1` (stereo not given) had a Relative activity in data set [1] of 2.5.

For the compound `C[C@H](N[C@@H](CCc1ccccc1)C(=O)O)C(=O)N1CCC[C@H]1C(=O)O` [ENALAPRILAT ANHYDROUS], in data set [3], the “Log Dmax” value is recorded as -0.7. In data set [5], this compound displayed a pKa of 8.02.

Turning to `COc1ccc(C2=NN(C(=O)CCS)C(C(=O)O)S2)cc1` (stereo not given), the Relative activity in data set [1] worked out at 1.3.

Take `C[C@H](N[C@@H](CCc1ccccc1)C(=O)O)C(=O)N1N=C(C(C)(C)C)S[C@H]1C(=O)O` [UTIBAPRILAT]: in data set [3], the “Log Dmax” value amounted to 1.19. Also, the Ratio in data set [6] is 14.6. For the same compound, inhibition in data set [2] was half-maximal at 0.51 nM (IC50). Further, the pKa in data set [5] was 8.

As to `CCOC(=O)[C@H](CCc1ccccc1)N[C@@H](C)C(=O)N1CC2(C[C@H]1C(=O)O)SCCS2`, the “Log Dmax” value in data set [3] is 0.87. In data set [5], this compound showed a pKa of 5.5.

With `O=C(O)C1SC(C23CC4CC(CC(C4)C2)C3)=NN1C(=O)CCS` (stereo not given), the Relative activity in data set [1] amounted to 1.3.

Regarding `NCCCC[C@H](N[C@@H](CCc1ccccc1)C(=O)O)C(=O)N1CCC[C@H]1C(=O)O` [LISINOPRIL ANHYDROUS], in data set [3], the “Log Dmax” value is on record as -2.86. For the same compound, the pKa in data set [7] amounted to 11.1.

For the compound `CCOC(=O)[C@H](CCc1ccccc1)N[C@@H](C)C(=O)N1N=C(C(C)(C)C)S[C@H]1C(=O)O` [UTIBAPRIL], in data set [3], the “Log Dmax” value was determined as 1.61. The compound also returned a pKa in data set [5] of 5.4.
